Active and inactive are the calls of the source. The calls are words filed in the database; no cut-off is given here.
What was measured:
[1] = test system: Mus musculus; test: Impairment of contextual memory in C57BL/6J mouse at 30 mg/kg, ip; assay type: functional, organism-based; set-up: dose 30 mg/kg
Method in brief: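 Male C57Bl/6 mice aged 7–12 weeks, given an ip injection in 0.9% saline containing 2.5% encapsin, 20 min before training. Training was 4 min in the chamber, then three 33 s tones (85 dB, 2.9 kHz), each ending in a 0.75 mA shock for 3 s, 1 min apart. Twenty-four hours later, freezing was scored during a 4 min context test without shock.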

[2] = test system: Mus musculus; test: Effect on spontaneous locomotor activity in C57BL/6J mouse at 30 mg/kg, ip by automated assessment; assay type: functional; details: route intraperitoneal
Method in brief: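 Male C57Bl/6 mice given 30 mg/kg ip, compared with vehicle-injected mice. Spontaneous locomotor activity was recorded automatically over a 40 min observation period after injection.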

[3] = target: T1, GABA A receptor alpha-4/beta-3/gamma-2 (Homo sapiens, UniProt P18507+P28472+P48169); test: Binding affinity to GABAA alpha-4-beta-3-gamma-2 receptor; assay type: protein-complex assay
T1 sequence (P48169 whole entry, one chain of several): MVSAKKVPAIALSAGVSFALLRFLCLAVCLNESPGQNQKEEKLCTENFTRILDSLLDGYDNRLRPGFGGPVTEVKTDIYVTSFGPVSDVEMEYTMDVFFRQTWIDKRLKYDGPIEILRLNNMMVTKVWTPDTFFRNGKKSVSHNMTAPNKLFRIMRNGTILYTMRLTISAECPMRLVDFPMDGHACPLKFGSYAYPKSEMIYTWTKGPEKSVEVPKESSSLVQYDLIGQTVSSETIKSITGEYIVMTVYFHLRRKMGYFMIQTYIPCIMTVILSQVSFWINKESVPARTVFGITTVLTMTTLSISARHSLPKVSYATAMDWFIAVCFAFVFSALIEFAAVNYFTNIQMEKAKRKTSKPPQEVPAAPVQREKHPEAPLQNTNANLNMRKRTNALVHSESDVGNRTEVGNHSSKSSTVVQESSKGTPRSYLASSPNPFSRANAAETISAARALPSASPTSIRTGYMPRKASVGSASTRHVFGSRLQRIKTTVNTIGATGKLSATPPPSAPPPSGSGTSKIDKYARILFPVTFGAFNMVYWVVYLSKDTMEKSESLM

[4] = target: T2, GABA-A receptor; alpha-2/beta-3/gamma-2 (Homo sapiens, UniProt P18507+P28472+P47869); test: Binding affinity to GABAA alpha-2-beta-3-gamma-2 receptor
T2 sequence (P18507 whole entry): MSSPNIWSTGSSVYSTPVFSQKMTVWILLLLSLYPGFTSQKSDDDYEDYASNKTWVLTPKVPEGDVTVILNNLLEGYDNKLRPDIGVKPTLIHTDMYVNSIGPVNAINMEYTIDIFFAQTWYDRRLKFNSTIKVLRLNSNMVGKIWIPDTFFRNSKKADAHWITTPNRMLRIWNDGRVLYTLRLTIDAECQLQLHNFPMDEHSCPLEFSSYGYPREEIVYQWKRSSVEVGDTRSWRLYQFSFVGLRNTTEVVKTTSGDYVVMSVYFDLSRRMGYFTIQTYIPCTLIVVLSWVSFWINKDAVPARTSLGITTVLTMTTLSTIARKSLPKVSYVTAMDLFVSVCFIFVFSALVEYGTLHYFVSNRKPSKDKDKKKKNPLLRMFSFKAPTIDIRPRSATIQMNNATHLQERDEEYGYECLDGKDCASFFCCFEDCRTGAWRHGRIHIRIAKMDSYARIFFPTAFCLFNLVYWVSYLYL
T2 sequence (P28472 whole entry): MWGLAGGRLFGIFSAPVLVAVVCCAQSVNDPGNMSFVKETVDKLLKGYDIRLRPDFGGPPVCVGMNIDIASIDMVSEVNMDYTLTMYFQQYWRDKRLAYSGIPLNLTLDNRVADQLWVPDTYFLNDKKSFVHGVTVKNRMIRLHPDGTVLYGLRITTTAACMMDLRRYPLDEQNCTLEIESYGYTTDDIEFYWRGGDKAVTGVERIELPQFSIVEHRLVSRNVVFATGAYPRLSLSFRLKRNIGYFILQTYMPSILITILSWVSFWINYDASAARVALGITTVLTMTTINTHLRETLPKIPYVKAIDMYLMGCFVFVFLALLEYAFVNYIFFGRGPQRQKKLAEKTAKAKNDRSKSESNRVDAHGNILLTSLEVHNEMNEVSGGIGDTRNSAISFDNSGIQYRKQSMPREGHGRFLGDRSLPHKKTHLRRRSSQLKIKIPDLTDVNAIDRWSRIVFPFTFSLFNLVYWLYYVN
T2 sequence (P47869 whole entry): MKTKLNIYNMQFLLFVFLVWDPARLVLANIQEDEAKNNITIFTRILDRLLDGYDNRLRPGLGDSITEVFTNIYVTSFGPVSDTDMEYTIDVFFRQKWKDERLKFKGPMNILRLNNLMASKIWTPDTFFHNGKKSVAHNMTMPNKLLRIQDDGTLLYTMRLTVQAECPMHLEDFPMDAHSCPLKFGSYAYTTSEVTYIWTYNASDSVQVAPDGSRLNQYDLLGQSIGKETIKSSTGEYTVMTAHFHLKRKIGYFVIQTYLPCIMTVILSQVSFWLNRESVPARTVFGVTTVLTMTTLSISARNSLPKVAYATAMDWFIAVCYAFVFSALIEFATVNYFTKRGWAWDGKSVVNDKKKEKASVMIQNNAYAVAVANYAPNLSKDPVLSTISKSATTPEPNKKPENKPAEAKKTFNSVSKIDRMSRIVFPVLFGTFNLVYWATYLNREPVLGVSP

[5] = target: T3, GABA-A receptor; alpha-1/beta-3/gamma-2 (Homo sapiens, UniProt P14867+P18507+P28472); test: Binding affinity to GABAA alpha-1-beta-3-gamma-2 receptor; assay type: protein-complex assay
T3 sequence (P14867 whole entry): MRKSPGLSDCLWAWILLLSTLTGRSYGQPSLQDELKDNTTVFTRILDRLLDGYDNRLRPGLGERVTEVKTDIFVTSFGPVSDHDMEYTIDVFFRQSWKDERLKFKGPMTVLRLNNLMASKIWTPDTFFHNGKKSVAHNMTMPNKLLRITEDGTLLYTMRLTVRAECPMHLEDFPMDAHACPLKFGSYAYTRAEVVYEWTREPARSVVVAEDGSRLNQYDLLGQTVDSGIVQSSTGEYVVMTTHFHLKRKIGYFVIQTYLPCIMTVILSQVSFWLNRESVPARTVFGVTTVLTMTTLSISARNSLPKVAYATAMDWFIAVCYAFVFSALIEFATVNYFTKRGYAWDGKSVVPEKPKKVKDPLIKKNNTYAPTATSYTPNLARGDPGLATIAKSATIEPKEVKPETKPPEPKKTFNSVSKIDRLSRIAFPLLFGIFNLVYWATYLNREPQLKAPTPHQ
T3 sequence (P18507 whole entry): T2 sequence (P18507 whole entry)
T3 sequence (P28472 whole entry): T2 sequence (P28472 whole entry)

[6] = target: T4, GABA-A receptor; alpha-6/beta-3/gamma-2 (Homo sapiens, UniProt P18507+P28472+Q16445); test: Binding affinity to GABAA alpha-6-beta-3-gamma-2 receptor; assay type: protein-complex assay
T4 sequence (Q16445 whole entry, one chain of several): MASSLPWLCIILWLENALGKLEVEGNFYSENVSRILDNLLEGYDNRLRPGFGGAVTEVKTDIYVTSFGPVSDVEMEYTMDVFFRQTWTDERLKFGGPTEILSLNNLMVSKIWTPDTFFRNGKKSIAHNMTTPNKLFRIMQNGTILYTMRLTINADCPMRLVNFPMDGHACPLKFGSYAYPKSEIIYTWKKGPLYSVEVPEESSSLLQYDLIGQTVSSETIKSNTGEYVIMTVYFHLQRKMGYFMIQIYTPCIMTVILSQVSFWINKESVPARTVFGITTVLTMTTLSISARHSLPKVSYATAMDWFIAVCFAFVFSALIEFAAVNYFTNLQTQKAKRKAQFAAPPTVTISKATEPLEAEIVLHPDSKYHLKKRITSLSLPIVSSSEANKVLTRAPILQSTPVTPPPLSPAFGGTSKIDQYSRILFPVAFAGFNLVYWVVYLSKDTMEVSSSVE

[7] = target: T5, Gamma-aminobutyric acid receptor subunit alpha-3 (Homo sapiens, UniProt P18507+P28472+P34903); test: Binding affinity to GABAA alpha-3-beta-3-gamma-2 receptor
T5 sequence (P34903 whole entry): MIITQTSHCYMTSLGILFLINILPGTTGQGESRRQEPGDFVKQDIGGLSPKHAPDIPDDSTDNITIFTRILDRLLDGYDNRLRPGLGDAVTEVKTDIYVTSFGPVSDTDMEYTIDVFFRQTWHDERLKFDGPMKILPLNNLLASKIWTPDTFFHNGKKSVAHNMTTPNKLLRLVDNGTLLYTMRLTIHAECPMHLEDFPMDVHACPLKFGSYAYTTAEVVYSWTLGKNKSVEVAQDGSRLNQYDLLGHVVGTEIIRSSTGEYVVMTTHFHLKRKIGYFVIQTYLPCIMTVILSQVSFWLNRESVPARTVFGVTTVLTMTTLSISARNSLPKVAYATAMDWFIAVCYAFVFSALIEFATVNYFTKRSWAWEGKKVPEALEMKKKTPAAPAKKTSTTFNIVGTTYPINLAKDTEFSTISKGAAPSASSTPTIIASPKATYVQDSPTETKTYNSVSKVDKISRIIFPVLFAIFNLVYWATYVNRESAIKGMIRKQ

[8] = target: T6, GABA-A receptor; alpha-5/beta-3/gamma-2 (Homo sapiens, UniProt P18507+P28472+P31644); test: Binding affinity to GABAA alpha-5-beta-3-gamma-2 receptor; assay type: protein-complex assay
T6 sequence (P18507 whole entry): T2 sequence (P18507 whole entry)
T6 sequence (P28472 whole entry): T2 sequence (P28472 whole entry)
T6 sequence (P31644 whole entry): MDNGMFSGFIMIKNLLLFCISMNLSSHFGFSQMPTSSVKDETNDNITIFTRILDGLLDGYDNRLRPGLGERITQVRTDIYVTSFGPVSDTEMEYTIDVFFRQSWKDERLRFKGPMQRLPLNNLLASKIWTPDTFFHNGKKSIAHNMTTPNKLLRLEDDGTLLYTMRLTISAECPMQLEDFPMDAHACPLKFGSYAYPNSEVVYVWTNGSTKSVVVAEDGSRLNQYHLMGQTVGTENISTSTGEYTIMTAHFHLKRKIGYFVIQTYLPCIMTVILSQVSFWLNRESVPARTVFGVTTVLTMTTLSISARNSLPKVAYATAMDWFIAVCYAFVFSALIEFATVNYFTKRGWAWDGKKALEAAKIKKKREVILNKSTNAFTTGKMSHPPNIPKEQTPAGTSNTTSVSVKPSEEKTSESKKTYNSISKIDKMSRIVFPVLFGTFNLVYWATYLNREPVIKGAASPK

[9] = target: T1, GABA A receptor alpha-4/beta-3/gamma-2; test: Activity at alpha-4-beta-3-gamma-2 GABAA receptor expressed in Xenopus oocytes assessed as inhibition in GABA-induced current by voltage clamp assay; assay type: cell-based, Oocyte
Method in brief: (§1)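 cRNA for alpha and beta3 subunits (0.0065 ng/nL) plus gamma2 (0.032 ng/nL) injected into Xenopus oocytes, 50 nL each, recorded after ≥36 h. Two-electrode voltage clamp at -60 mV, room temperature, in Xenopus Ringer's pH 7.4. Drug (final 0.1% DMSO) preapplied 30 s, then coapplied with GABA at about EC20 until peak. Current normalized to response without drug.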

[10] = target: T2, GABA-A receptor; alpha-2/beta-3/gamma-2; test: Activity at alpha-2-beta-3-gamma-2 GABAA receptor expressed in Xenopus oocytes assessed as inhibition in GABA-induced current by voltage clamp assay; assay type: cell-based, Oocyte; method in brief: as §1
[11] = target: T3, GABA-A receptor; alpha-1/beta-3/gamma-2; test: Activity at GABAA alpha-1-beta-3-gamma-2 receptor expressed in Xenopus oocytes assessed as inhibition of GABA-induced current by voltage clamp assay; assay type: cell-based, Oocyte; method in brief: as §1
[12] = target: T4, GABA-A receptor; alpha-6/beta-3/gamma-2; test: Activity at alpha-6-beta-3-gamma-2 GABAA receptor expressed in Xenopus oocytes assessed as inhibition in GABA-induced current by voltage clamp assay; assay type: cell-based, Oocyte; method in brief: as §1
[13] = target: T6, GABA-A receptor; alpha-5/beta-3/gamma-2; test: Activity at alpha-5-beta-3-gamma-2 GABAA receptor expressed in Xenopus oocytes assessed as inhibition in GABA-induced current by voltage clamp assay; assay type: cell-based, Oocyte
Method in brief: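 cRNA-injected Xenopus oocytes (α5, β3 transcripts 0.0065 ng/nL, γ2 0.032 ng/nL; 50 nL), defolliculated after ≥36 h; two-electrode voltage clamp at −60 mV, room temperature, in Xenopus Ringer's pH 7.4. Ligand (1 µM; 0.1% DMSO final) preapplied 30 s, then coapplied with GABA at EC20 until peak; current change versus GABA alone.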

In the case of C#Cc1ccc2c(c1)C(c1ccccc1)=N[C@H](C)c1c(C(=O)OCC)ncn1-2, the Activity [1] is reported as “Active” and the Activity [2] is reported as 1026.

CN1CC2C(C(=O)OC(C)(C)C)=NCN2c2ccc(C#C[Si](C)(C)C)cc2C1=O (stereo not drawn) gave a Ki [3] of 2.61 nM, a Ki [4] of 143 nM and a Ki [5] of 197 nM. It also gave a Ki [6] of 58.6 nM, a Ki [7] of 255 nM and a Ki [8] of 2.61 nM.

In the case of C#Cc1ccc2c(c1)C(=O)N(C)Cc1c(C(=O)OC(C)(C)C)ncn1-2, the EC50 [9] is reported as 324000 nM, the EC50 [10] is reported as 95500 nM and the EC50 [11] is reported as 74400 nM. The EC50 [12] was 51700 nM and the EC50 [13] was 9800 nM.

— ChEMBL document CHEMBL1157475, “Selective influence on contextual memory: physiochemical properties associated with selectivity of benzodiazepine ligands at GABAA receptors containing the alpha5 subunit” (J Med Chem, 2008)
